Test results as given in ChEMBL document CHEMBL5390295, “Isolinderalactone Ameliorates the Pathology of Alzheimer's Disease by Inhibiting the JNK Signaling Pathway” (2023).
Calls of active or inactive are those of the source. The calls are words filed in the database; no cut-off is given here.

Legend:
PC-12 [1] = assay: Neuroprotective activity against Abeta1-42 induced rat PC12 cells assessed as reduction in LDH release at 10 uM preincubated for 3 hrs followed by Abeta1-42 induction and measured after 24 hrs by LDH release assay; format: functional, cell-based; settings: time 27.0 hrs
Outline: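 PC12 cells were pretreated 3 h with 10 μM, then incubated 24 h with or without 10 μM Aβ1–42. LDH released into the supernatant was measured.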

PC-12 [2] = assay: Induction of apoptosis in Abeta1-42 induced rat PC12 cells assessed as viable cell at 10 uM preincubated for 3 hrs followed by Abeta1-42 induction and measured after 24 hrs by Annexin V-FITC/PI staining based flow cytometry analysis (reference value: 97.8%); format: functional; settings: time 27 hrs
PC-12 [3] = assay: Induction of apoptosis in Abeta1-42 induced rat PC12 cells assessed as early apoptosis at 10 uM preincubated for 3 hrs followed by Abeta1-42 induction and measured after 24 hrs by Annexin V-FITC/PI staining based flow cytometry analysis (reference value: 1.5%); format: functional; settings: time 27 hrs
PC-12 [4] = assay: Neuroprotective activity in Abeta1-42 induced rat PC12 cells assessed as decrease in cleaved caspase-3 level at 10 uM preincubated for 3 hrs followed by Abeta1-42 induction and measured after 24 hrs; format: functional, cell-based; settings: time 27.0 hrs
Outline: (§1)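 Aβ1–42 challenge in PC12 cells was 10 μM for 24 h after 3 h pretreatment at 10 μM. SP600125 (1.25 μM) was added 0.5 h before pretreatment where used. Cells were lysed in RIPA and protein measured by BCA. Blotting used PVDF transfer, 5% BSA/TBST block for 2 h, primaries 1:1000 overnight at 4 °C, and HRP secondary for 2 h. Bcl-2/Bax ratio and band intensities were quantified.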

PC-12 [5] = assay: Neuroprotective activity against Abeta1-42 induced rat PC12 cells assessed as reduction in ROS level at 10 uM preincubated for 3 hrs followed by Abeta1-42 induction and measured after 24 hrs by y DCFH2-DA probe based analysis; format: functional, cell-based; settings: time 27.0 hrs
Outline: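 PC12 cells were pretreated 3 h at 10 μM, then given 10 μM Aβ1–42 for 24 h. Cells were loaded with DCFH-DA 10 μM in FBS-free DMEM for 30 min in the dark and washed. Fluorescence was read at Ex 488/Em 525 nm.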

PC12 = assay: Restoration of mitochondrial membrane potential in Abeta1-42 induced rat PC12 cells at 10 uM preincubated for 3 hrs followed by Abeta1-42 induction and measured after 24 hrs by JC-1 staining based analysis; format: cell-based; settings: time 27.0 hrs
Outline: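 PC12 cells pretreated 3 h, then exposed to 10 μM Aβ1–42 oligomer for 24 h. Cells were loaded with JC-1 (10 μg/mL, serum-free medium) for 30 min at 37 °C and washed twice in PBS. Plate-reader fluorescence was read as red (ex 560/em 595) and green (ex 485/em 535); Δψm = red/green ratio, normalized to control. Mean ± SEM, three experiments.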

PC-12 [6] = assay: Neuroprotective activity against Abeta1-42 induced rat PC12 cells assessed as decrease in JNK phosphorylation level at 10 uM preincubated for 3 hrs followed by Abeta1-42 induction and measured after 24 hrs by Western blot analysis; format: functional, cell-based; settings: time 27.0 hrs; outline: as §1
PC-12 [7] = assay: Neuroprotective activity against in Abeta1-42 induced rat PC12 cells assessed as effect on P38MAPK protein level at 10 uM preincubated for 3 hrs followed by Abeta1-42 induction and measured after 24 hrs by Western blot analysis; format: functional, cell-based; settings: time 27.0 hrs; outline: as §1
PC-12 [8] = assay: Neuroprotective activity against Abeta1-42 induced rat PC12 cells assessed as effect on Bcl2/Bax ratio level at 10 uM preincubated for 3 hrs followed by Abeta1-42 induction and measured after 24 hrs in the presence of SP600125 by Western blot analysis; format: functional, cell-based; settings: time 27.0 hrs; outline: as §1
Mus musculus [9] = assay: Anti-alzheimer activity against APP/PS1 dE9 double transgenic mouse model assessed as improvement in exploration time for novel object at 10 mg/kg, ip administered once daily for 30 consecutive days measured on day 2 by novel object recognition test; format: functional, organism-based; settings: time 32.0 day
Outline: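 Same mouse cohort and ip PBS dosing schedule (1 or 10 mg/kg; donepezil 5 mg/kg). Novel object recognition: two objects, 5 min session, with exploration frequency and duration scored within 2–3 cm of objects. After 24 h one object was replaced by a novel object and a second 5 min session was recorded.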

Mus musculus [10] = assay: Anti-alzheimer activity in hippocampus of APP/PS1 dE9 double transgenic mouse model assessed as reduction in APP/beta-amyloid level at 10 mg/kg, ip administered once daily for 30 consecutive days by Western blot analysis; format: functional, organism-based; settings: time 30.0 day
Outline: (§2)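 Hippocampal homogenates from dosed APP/PS1 mice were extracted in RIPA and protein measured by BCA. Samples were run by SDS electrophoresis, transferred to 0.22 μm PVDF for 90 min, blocked with 5% BSA in TBST for 2 h at RT, and probed with primaries 1:1000 overnight at 4 °C. HRP secondary was applied for 2 h at RT.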

Mus musculus [11] = assay: Anti-alzheimer activity in hippocampus of APP/PS1 dE9 double transgenic mouse model assessed as increase in the level of Map2 at 10 mg/kg, ip administered once daily for 30 consecutive days by Western blot analysis; format: functional, organism-based; settings: time 30.0 day; outline: as §2
Mus musculus [12] = assay: Anti-alzheimer activity in hippocampus of APP/PS1 dE9 double transgenic mouse model as reduction in neuronal apoptosis at 1 to 10 mg/kg, ip administered once daily for 30 consecutive days by immunofluorescence analysis; format: functional, organism-based; settings: dose 1-10 mg/kg, time 30.0 day
Outline: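 Brains from dosed female APP/PS1 mice (10 months) were fixed in 4% paraformaldehyde at 4 °C for 24–48 h, taken through a sucrose gradient and OCT, and cut into 15 μm sections. Sections were permeabilized with 0.3% Triton X-100, blocked in 10% BSA for 1 h, and incubated with primary antibody overnight at 4 °C (1:200). Secondary was 1:500 for 1 h at 25 °C, with DAPI counterstain and confocal imaging, in triplicate.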

Mus musculus [13] = assay: Anti-alzheimer activity in hippocampus of APP/PS1 dE9 double transgenic mouse model assessed as increase in […] at 1 to 10 mg/kg, ip administered once daily for 30 consecutive days […]; format: functional, organism-based; settings: dose 1-10 mg/kg, time 30.0 day
Outline: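 Hippocampal tissue from dosed APP/PS1 mice was lysed in RIPA. SOD activity was read by WST-8/xanthine oxidase formazan kit assay and MDA by lipid peroxidation kit, with absorbance on a microplate reader.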

Mus musculus [14] = assay: Anti-alzheimer activity in hippocampus of APP/PS1 dE9 double transgenic mouse model assessed as decrease in MDA level at 1 to 10 mg/kg, ip administered once daily for 30 consecutive days […]; format: functional, organism-based; settings: dose 1-10 mg/kg, time 30.0 day
Mus musculus [15] = assay: Anti-alzheimer activity in hippocampus of APP/PS1 dE9 double transgenic mouse model assessed as suppression in p-JNK level at 10 mg/kg, ip administered once daily for 30 consecutive days by Western blot analysis; format: functional, organism-based; settings: time 30.0 day; outline: as §2
Mus musculus [16] = assay: Neuroprotective activity in APP/PS1 dE9 double transgenic mouse model assessed as improvement in spatial memory at 10 mg/kg, ip administered once daily for 30 consecutive days […] by morris water maze test; format: functional, organism-based; settings: time 36.0 day
Outline: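 Female APP/PS1 mice, 10 months old, about 30 g, 10 per group. Dosing was intraperitoneal in 1× PBS, once daily for one month (1 or 10 mg/kg test; 5 mg/kg donepezil). WT and untreated APP/PS1 controls got PBS. Morris water maze: training days 1–4, averaged escape latency. Day-5 probe trial ran 60 s with the platform removed, recording platform crossings and time per quadrant. Mean ± SEM.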

## C=C[C@@]1(C)Cc2occ(C)c2[C@@H]2OC(=O)C(=C)[C@@H]21 [ISOLINDERALACTONE]
PC-12 [1]
  Activity: Active
PC-12 [2]
  Activity: 97.6%
PC-12 [3]
  Activity: 2%
PC-12 [4]
  Activity: Active
PC-12 [5]
  Activity: Active
PC12
  Activity: Active
PC-12 [6]
  Activity: Active
PC-12 [7]
  Activity: inactive
PC-12 [8]
  Activity: inactive
Mus musculus [9]
  Activity: Active
Mus musculus [10]
  Activity: Active
Mus musculus [11]
  Activity: Active
Mus musculus [12]
  Activity: Active
Mus musculus [13]
  Activity: Active
Mus musculus [14]
  Activity: Active
Mus musculus [15]
  Activity: Active
Mus musculus [16]
  Activity: Active
